We go through one compound from ChEMBL document CHEMBL1821673, “Development of β-amino alcohol derivatives that inhibit Toll-like receptor 4 mediated inflammatory response as potential antiseptics” (J Med Chem, 2011).

Each structure is given as a SMILES string. Activity calls are given as the source filed them. No cut-off for these calls is given here.

For data set [1], the target named is T1, Toll-like receptor 4 (Homo sapiens, UniProt O00206). Briefly: Inhibition of LPS-induced TLR4 activation in human whole blood assessed as inhibition of IL-8 release at 500 uM preincubated for 5 to 10 mins. An outline of the steps: (§1)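 Fresh human blood anticoagulated with lepirudin, preincubated with compound 5–10 min at 37 °C, then stimulated with 100 ng/mL ultrapure E. coli 0111:B4 LPS, rotating 2 h at 37 °C. Stopped with EDTA 10 mM final; plasma TNF-α, IL-8 and IL-6 measured by singleplex Bio-plex, expressed as % of LPS without inhibitor. n = 3 or 9, paired two-sided t-test.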
T1 sequence (O00206 whole entry): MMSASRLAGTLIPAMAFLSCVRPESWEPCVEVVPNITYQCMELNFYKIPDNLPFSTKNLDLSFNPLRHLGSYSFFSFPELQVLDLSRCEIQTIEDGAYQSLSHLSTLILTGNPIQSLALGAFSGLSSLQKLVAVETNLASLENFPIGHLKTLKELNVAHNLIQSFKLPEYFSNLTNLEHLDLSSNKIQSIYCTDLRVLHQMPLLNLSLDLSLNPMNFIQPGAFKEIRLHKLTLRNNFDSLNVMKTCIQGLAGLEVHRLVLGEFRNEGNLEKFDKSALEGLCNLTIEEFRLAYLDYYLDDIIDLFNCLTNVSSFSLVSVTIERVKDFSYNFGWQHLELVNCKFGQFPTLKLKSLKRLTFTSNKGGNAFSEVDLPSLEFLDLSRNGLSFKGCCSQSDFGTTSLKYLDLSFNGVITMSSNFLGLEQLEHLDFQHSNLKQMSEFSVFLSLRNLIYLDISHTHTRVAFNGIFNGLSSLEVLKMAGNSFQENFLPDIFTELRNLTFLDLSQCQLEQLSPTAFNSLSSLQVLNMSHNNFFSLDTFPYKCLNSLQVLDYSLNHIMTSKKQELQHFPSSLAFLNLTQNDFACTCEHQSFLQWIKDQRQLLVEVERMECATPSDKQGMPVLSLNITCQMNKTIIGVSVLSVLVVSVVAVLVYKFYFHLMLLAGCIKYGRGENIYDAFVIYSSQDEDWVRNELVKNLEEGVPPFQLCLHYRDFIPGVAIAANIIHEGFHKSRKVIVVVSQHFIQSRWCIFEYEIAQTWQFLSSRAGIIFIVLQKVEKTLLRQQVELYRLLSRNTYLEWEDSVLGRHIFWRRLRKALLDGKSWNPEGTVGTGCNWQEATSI

Data set [2] deals with T1, Toll-like receptor 4. Briefly: Inhibition of LPS-induced TLR4 activation in human whole blood assessed as inhibition of IL-6 release at 500 uM preincubated for 5 to 10 mins. In outline: as §1
Data set [3] addresses T1, Toll-like receptor 4. Briefly: Inhibition of LPS-induced TLR4 activation in human whole blood assessed as reduction in plasma TNFalpha level at 250 uM preincubated for 5 to 10 mins. In outline:
as §1

Data set [4] can be described thus: Octanol/water distribution coefficient, log D of the compound at pH 7.4. It counts as physicochemical. In outline:
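Octanol/water distribution measured at pH 7.4.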

Another data set relates to MDCK. Kind of data set: Permeability across apical to basolateral side of MDCK cells expressing MDR1 at 5 uM. It counts as ADME, cell-based, Canis lupus familiaris. The settings on record: dog. An outline of the steps:
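MDR1-MDCK monolayer; transport measured in apical-to-basolateral and basolateral-to-apical directions at 5 µM.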

Another data set concerns the target Cytochrome P450 2D6 (Homo sapiens, UniProt P10635). Kind of data set: Inhibition of CYP2D6 in human liver microsomes using bufuralol as probe. It counts as ADME, Microsome. (In general: Liver microsomes are a subcellular fraction often used to study metabolism.)
Data set [5] has as its target RAC-alpha serine/threonine-protein kinase (Homo sapiens) (UniProt P31749). Kind of data set: Inhibition of AKT1 at 28 uM by luciferase fragment complementation assay.
Data set [6] deals with Mitogen-activated protein kinase 1 (Homo sapiens) (UniProt P28482). Briefly: Inhibition of MAPK1 at 28 uM by luciferase fragment complementation assay.
Mitogen-activated protein kinase 1 (Homo sapiens), sequence (P28482 whole entry, the tested form may be a part): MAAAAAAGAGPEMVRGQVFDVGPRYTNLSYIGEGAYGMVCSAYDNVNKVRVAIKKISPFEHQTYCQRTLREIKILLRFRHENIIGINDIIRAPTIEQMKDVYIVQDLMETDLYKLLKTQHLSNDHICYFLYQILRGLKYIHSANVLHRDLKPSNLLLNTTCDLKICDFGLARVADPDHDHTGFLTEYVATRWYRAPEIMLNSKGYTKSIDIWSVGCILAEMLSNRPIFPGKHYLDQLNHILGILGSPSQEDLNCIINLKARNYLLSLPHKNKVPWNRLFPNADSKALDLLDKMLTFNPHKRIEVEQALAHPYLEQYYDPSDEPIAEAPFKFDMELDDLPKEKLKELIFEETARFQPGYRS
Data set [7] deals with Hepatocyte growth factor receptor (Homo sapiens) (UniProt P08581). Kind of data set: Inhibition of MET at 28 uM by luciferase fragment complementation assay.
Hepatocyte growth factor receptor (Homo sapiens), sequence (P08581 whole entry, the tested form may be a part): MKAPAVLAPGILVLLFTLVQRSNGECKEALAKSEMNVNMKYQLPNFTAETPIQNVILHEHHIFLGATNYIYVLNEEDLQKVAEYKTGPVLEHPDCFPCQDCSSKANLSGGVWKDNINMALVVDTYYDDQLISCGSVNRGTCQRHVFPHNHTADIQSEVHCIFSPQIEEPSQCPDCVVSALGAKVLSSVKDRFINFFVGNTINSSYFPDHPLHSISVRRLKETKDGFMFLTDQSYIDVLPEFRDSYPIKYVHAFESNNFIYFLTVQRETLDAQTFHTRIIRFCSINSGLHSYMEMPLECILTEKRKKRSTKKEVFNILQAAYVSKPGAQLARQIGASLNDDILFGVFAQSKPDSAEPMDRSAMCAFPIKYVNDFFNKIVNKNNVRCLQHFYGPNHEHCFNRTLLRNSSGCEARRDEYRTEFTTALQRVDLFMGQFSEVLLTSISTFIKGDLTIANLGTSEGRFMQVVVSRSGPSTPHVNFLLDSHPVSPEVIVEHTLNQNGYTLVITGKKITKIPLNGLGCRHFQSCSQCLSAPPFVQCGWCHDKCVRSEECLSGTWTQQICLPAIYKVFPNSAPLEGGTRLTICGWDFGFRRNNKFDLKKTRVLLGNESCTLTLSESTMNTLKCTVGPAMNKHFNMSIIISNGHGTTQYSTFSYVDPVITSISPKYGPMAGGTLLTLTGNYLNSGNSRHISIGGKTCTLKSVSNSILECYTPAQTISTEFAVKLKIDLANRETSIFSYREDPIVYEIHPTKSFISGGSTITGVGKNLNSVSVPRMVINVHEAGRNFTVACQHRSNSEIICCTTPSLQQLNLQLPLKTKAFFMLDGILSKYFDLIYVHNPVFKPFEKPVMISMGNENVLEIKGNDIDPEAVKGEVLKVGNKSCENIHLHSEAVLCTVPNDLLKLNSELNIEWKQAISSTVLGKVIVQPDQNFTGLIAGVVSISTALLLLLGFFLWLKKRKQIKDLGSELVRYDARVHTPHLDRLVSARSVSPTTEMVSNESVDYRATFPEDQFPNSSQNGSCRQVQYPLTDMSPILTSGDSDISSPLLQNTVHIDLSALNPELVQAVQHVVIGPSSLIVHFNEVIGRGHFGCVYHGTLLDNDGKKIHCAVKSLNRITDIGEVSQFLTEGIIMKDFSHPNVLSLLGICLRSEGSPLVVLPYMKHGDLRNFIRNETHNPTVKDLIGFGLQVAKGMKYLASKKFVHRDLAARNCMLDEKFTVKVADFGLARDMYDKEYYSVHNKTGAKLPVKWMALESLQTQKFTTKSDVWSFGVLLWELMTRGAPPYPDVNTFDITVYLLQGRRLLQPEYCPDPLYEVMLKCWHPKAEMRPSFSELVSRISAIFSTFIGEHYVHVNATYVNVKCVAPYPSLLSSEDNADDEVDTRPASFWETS
In data set [8] the target is Platelet-derived growth factor receptor beta (Homo sapiens) (UniProt P09619). Briefly: Inhibition of PDGFRB at 28 uM by luciferase fragment complementation assay.
Platelet-derived growth factor receptor beta (Homo sapiens), sequence (P09619 whole entry, the tested form may be a part): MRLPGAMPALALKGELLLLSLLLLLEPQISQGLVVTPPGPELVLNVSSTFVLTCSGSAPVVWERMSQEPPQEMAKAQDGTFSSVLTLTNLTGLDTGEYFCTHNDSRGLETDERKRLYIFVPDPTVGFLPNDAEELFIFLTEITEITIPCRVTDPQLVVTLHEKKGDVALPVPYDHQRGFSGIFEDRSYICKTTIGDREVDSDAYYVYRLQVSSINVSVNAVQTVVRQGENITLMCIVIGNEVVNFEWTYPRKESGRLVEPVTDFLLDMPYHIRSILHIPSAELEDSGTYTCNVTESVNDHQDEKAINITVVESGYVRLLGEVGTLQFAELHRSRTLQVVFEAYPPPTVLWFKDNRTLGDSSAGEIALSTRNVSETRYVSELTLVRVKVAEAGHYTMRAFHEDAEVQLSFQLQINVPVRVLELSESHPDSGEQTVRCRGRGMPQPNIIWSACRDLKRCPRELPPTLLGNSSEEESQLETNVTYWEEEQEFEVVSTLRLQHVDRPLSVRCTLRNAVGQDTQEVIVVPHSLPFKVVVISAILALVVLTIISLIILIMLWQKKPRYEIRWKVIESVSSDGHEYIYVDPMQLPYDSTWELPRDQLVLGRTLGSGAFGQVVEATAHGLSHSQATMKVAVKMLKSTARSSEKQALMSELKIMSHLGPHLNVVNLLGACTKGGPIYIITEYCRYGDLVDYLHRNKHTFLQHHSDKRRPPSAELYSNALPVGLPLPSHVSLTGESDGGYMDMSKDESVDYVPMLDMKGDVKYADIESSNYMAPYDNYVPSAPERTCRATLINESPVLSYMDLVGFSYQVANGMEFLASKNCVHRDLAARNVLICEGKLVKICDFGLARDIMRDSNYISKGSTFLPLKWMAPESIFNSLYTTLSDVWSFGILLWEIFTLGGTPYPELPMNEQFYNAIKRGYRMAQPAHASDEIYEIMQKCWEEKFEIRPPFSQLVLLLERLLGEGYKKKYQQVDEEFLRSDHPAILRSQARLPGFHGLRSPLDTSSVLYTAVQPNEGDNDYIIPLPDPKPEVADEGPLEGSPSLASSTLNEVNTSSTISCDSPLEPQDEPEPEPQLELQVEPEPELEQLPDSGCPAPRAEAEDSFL
The next data set relates to Blood. Kind of data set: Cytotoxicity against human whole blood assessed as hemolysis at 1 mM. The format is tissue-based. The settings on record: 1000 µM. An outline of the steps:
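Human whole blood anticoagulated with lepirudin, exposed to compound at up to 1 mM; hemolysis checked.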

Cytochrome P450 2D6, sequence (P10635 whole entry, the tested form may be a part): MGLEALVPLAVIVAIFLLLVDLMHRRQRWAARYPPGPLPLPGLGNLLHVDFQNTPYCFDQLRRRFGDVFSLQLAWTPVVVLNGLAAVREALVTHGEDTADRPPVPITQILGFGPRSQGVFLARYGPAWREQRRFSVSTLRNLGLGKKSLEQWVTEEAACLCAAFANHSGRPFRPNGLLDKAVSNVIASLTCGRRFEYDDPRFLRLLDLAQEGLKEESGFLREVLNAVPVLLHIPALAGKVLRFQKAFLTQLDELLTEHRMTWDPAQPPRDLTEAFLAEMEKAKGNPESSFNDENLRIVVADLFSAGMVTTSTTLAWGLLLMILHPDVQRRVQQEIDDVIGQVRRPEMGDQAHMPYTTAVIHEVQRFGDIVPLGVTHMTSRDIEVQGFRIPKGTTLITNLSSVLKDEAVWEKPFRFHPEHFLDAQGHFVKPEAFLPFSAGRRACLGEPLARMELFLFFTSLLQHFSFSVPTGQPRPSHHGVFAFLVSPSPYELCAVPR
RAC-alpha serine/threonine-protein kinase (Homo sapiens), sequence (P31749 whole entry, the tested form may be a part): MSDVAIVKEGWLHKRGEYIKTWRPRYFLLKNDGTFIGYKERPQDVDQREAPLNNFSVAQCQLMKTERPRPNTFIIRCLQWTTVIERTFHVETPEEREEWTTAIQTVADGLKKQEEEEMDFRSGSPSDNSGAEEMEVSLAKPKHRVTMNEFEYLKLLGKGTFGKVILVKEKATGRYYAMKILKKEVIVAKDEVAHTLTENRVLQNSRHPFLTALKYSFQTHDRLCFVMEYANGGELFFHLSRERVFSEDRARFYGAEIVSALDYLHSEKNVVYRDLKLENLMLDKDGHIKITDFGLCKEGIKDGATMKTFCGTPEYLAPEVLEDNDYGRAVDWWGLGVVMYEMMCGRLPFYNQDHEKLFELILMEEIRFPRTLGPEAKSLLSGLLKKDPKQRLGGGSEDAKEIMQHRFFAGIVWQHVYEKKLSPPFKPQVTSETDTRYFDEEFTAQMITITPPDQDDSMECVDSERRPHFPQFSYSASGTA

Regarding `CCOc1ccc(OCC(O)CN(C)Cc2c(C)nn(Cc3ccccc3Cl)c2C)cc1` (racemic), the inhibition entry at Toll-like receptor 4 [1] and at Toll-like receptor 4 [2] was “Active” each time. Besides, the inhibition (as a rule, the relative decrease from the control value, in per cent) on Toll-like receptor 4 [3] was 43%; in [5] it was at most 27%; in [6], at most 27%; in data set [7] it was at most 27%; in [8] it was at most 27%. The logD (commonly the decadic logarithm of the distribution of all forms, ionised or not, between an organic phase and buffer at a given pH) in [4] is 3.36. Further, the permeability result with MDCK was “permeable”. Also, the 50% inhibitory concentration (IC50) (as a rule, the concentration that gives 50% inhibition) at Cytochrome P450 2D6 worked out at 32 µM. Further, the Activity entry in the data set on Blood is “Non-toxic”.
